Here are results for 20 compounds from ChEMBL document CHEMBL1125255, “Romazarit: a potential disease-modifying antirheumatic drug” (J Med Chem, 1991).

Several values for one entry are separate records, joined by “and”; a condition that tells them apart may be missing. Identical values can stand only once. Activity calls are given as the source filed them. The calls are words filed in the database; no cut-off is given here.

Data set [1] has as its system Rattus norvegicus. Briefly: Compound was evaluated in developing adjuvant arthritis model rats for its effect on paw edema; No significant effect. It is filed as functional, organism-based. The method in brief:
(§1)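 Female Allen and Hanbury hooded rats, five per group. Right hind paw injected sc on day 0 with heat-killed M. tuberculosis in paraffin oil (5 mg/mL). Compounds given orally as sodium salts in water. Paw volumes of both hind paws measured days 1–4, 1 h after dosing. Percent inhibition taken from area under the curve of the between-paw volume difference.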

For data set [2], the species on record is Rattus norvegicus. Description: Percent decrease in serum haptoglobin evaluated in a developing adjuvant arthritis model rats; No significant effect.
Data set [3] in a line: Partition coefficient (logP). It is filed as physicochemical. The settings on record: octanol/water. An outline of the steps: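 Compound dissolved in disodium hydrogen phosphate/citric acid buffer pH 7.4 and partitioned against equal volume octan-1-ol. Buffer-phase UV absorbance read before and after partitioning near λmax. P′ from the octanol:buffer absorbance ratio.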

The test system of data set [4] is Rattus norvegicus. Description: Hepatic effect assessed by increase in liver weight after 14 days of dosing at 100 mg/kg orally. It is filed as functional. The method in brief: (§2)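 Type II collagen arthritis rats, eight per group, daily oral dosing as sodium salts in water for 14 days. Liver weight recorded at termination and expressed as percentage change versus normal animals.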

The species entered for data set [5] is Rattus norvegicus. Description: Percent decrease in serum haptoglobin evaluated in a developing adjuvant arthritis model rats.
In data set [6] the test system is Rattus norvegicus. Briefly: Radiographic change was judged in the area of the talus joint, using an arbitrary scoring system upon termination of the test (14 days dosing of 100 mg/kg) in a model of type II collagen arthritis in the rat. It is filed as functional. The settings on record: 336 h. An outline of the steps:
(§3)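 Type II collagen arthritis rats, eight per group, oral sodium salts daily from grouping (day 1). Hind limbs X-rayed post mortem. Tibia/talus and tarsus damage scored 0–3 per foot by two observers and averaged; left and right summed (max 6). Compared with arthritic controls by Mann–Whitney U test.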

For data set [7], the system named is Rattus norvegicus. Briefly: Radiographic change was judged in the area of the tarsus region, using an arbitrary scoring system upon termination of the test (14 days dosing of 100 mg/kg) in a model of type II collagen arthritis in the rat. The settings on record: 336 h. It is filed as functional. The method in brief: as §3
Data set [8] deals with Rattus norvegicus. Description: Compound was evaluated in developing adjuvant arthritis model rats for its effect on paw edema. On the set-up: concentration or dose not given beside the values. In kind it is functional. An outline of the steps: as §1
In data set [9] the test system is Rattus norvegicus. Description: Hepatic effect assessed by increase in catalase levels after 14 days of dosing at 100 mg/kg orally. It is filed as functional. The method in brief: (§4)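 Type II collagen arthritis rats, eight per group, given oral sodium salts daily for 14 days. At termination liver homogenized in ice-cold 0.25 M sucrose and spun 2000 rpm 10 min. Catalase followed by decline in A240 from H2O2 breakdown, expressed as first-order rate constant K. Result given as % change versus normals.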

In data set [10] the test system is Rattus norvegicus. Briefly: Radiographic change was judged in the area of the talus joint, using an arbitrary scoring system upon termination of the test (0.5 mg/kg 1-5 days dosing,0.25 mg/kg 6-15 days dosing)in a model of type II collagen arthritis in the rat. It is filed as functional. The method in brief: as §3
The subject of data set [11] is Rattus norvegicus. Description: Radiographic change was judged in the area of the talus joint, using an arbitrary scoring system upon termination of the test (14 days dosing of 50 mg/kg) in a model of type II collagen arthritis in the rat. In kind it is functional. The settings on record: 336 h. An outline of the steps: as §3
Data set [12] deals with Rattus norvegicus. Description: Hepatic effect assessed by increase in liver weight after 14 days of dosing at 50 mg/kg orally. In kind it is functional. The method in brief: as §2
Data set [13] concerns Rattus norvegicus. Briefly: Radiographic change was judged in the area of the tarsus region, using an arbitrary scoring system upon termination of the test (14 days dosing of 50 mg/kg) in a model of type II collagen arthritis in the rat. In kind it is functional. The settings on record: 336 h. The method in brief: as §3
Data set [14] deals with Rattus norvegicus. Briefly: Hepatic effect assessed by increase in catalase levels after 14 days of dosing at 50 mg/kg orally. In kind it is functional. The method in brief:
as §4

Data set [15] in a line: Inhibition of prostaglandin synthetase in sheep seminal vesicle. On the set-up: species or system Ovis aries. The method in brief: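 Sheep seminal vesicle enzyme (2.5 mg/mL) preincubated 5 min at 30 °C with or without compound (sodium salt, aqueous) plus glutathione 1 mM and adrenaline 625 μM. Integrated prostaglandin/thromboxane peak area compared with the no-drug control.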

Data set [16] relates to Rattus norvegicus. Description: Radiographic change was judged in the area of the talus joint, using an arbitrary scoring system upon termination of the test (14 days dosing of 1 mg/kg) in a model of type II collagen arthritis in the rat. In kind it is functional. The settings on record: 336 h. The method in brief: as §3
The subject of data set [17] is Rattus norvegicus. Description: Radiographic change was judged in the area of the tarsus region, using an arbitrary scoring system upon termination of the test (14 days dosing of 1 mg/kg) in a model of type II collagen arthritis in the rat. In kind it is functional. The settings on record: 336 h. The method in brief:
as §3

Another data set deals with Mononuclear cell line. Description: Inhibition of human PGE-2 production. It is filed as functional, cell-based. The method in brief: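 Human blood mononuclear cells from healthy volunteers stimulated with 2.5 μg/mL phytohaemagglutinin and incubated 24 h with compound (sodium salt). PGE2 measured by RIA.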

Usually logP stands for a log measure of how a compound divides between an organic and an aqueous phase. Take `CC(C)(OCc1cc(-c2ccc(Cl)cc2)[nH]n1)C(=O)O`: the inhibition result with Rattus norvegicus [1] is “inactive”. Moreover, the Decrease entry in the data set listed under Rattus norvegicus [2] was “inactive”. In [3], this compound displayed a logP of 0.36.
Broadly, the inhibition in vivo is how much of the control response was suppressed. The Inhibition is how much of the control response was suppressed. In [3], `CC(C)(OCc1ncc(-c2ccc(Cl)cc2)o1)C(=O)O` showed a log partition coefficient (logP) of 0.15. The Change with Rattus norvegicus [4] is given as 3%; with Rattus norvegicus [9] it was -10%. For the same compound, the Decrease in the data set filed under Rattus norvegicus [5] turned out to be 17%. The inhibition in vivo at 100 mg/kg in the data set with Rattus norvegicus [6] is 36%; in the data set with Rattus norvegicus [7], 24%. In addition, the Inhibition with Rattus norvegicus [8] was determined as 40%.
In the case of `CC(C)(OCc1cnc(-c2ccc(Cl)cc2)o1)C(=O)O`, the Decrease entry in the data set listed under Rattus norvegicus [2] was “inactive”. This compound displayed a logP in data set [3] of 0.11. For the same compound, the Change in the data set with Rattus norvegicus [4] is recorded as 16%; in the data set with Rattus norvegicus [9], 11%. For the same compound, the inhibition in vivo at 100 mg/kg in the data set with Rattus norvegicus [6] turned out to be 42%; in the data set on Rattus norvegicus [7], 41%. The Inhibition in the data set with Rattus norvegicus [8] worked out at 33%.
On to `C[C@@H]1C[C@H]2[C@@H]3CCC4=CC(=O)C=C[C@]4(C)[C@@]3(F)[C@@H](O)C[C@]2(C)[C@@]1(O)C(=O)CO` [DEXAMETHASONE], for which, in the data set with Rattus norvegicus [10], the Inhibition was 95% and 98%.
On to `CC(C)(OCc1ccn(-c2ccc(Cl)cc2)n1)C(=O)O`, for which the inhibition in vivo at 50 mg/kg was 48% with Rattus norvegicus [11] and 32% with Rattus norvegicus [13]. Moreover, the Change in the data set with Rattus norvegicus [12] came out at 13%; in the data set on Rattus norvegicus [14], 90%. For the same compound, the log partition coefficient (logP) in [3] worked out at 0. Also, the Decrease in the data set filed under Rattus norvegicus [5] is reported as 30%. Also, the Inhibition in the data set with Rattus norvegicus [8] is reported as 46%.
On to `Cn1cc(-c2ccc(Cl)cc2)nc1COC(C)(C)C(=O)O`, for which the inhibition entry with Rattus norvegicus [1] is “inactive”. For the same compound, the Decrease result in the data set listed under Rattus norvegicus [2] was “inactive”. The logP in data set [3] is 0.08.
Turning to `CC(C)(OCc1cnn(-c2ccc(Cl)cc2)c1)C(=O)O`, the values for the inhibition in vivo at 50 mg/kg with Rattus norvegicus [11] and with Rattus norvegicus [13] were 15% and 18%, respectively. The Change was determined as 70% in the data set with Rattus norvegicus [12] and 180% with Rattus norvegicus [14]. In data set [3], this compound had a logP of 0.04. The Decrease in the data set listed under Rattus norvegicus [5] is given as 37%. For the same compound, the Inhibition in the data set with Rattus norvegicus [8] is listed as 76%.
As for `CC(C)(OCc1scnc1-c1ccc(Cl)cc1)C(=O)O`, the inhibition entry with Rattus norvegicus [1] is “inactive”. In addition, the Decrease result in the data set filed under Rattus norvegicus [2] is “inactive”. The log partition coefficient (logP) in data set [3] was found to be 0.23.
As for `CC(C)(OCc1coc2ccc(Cl)cc12)C(=O)O`, the inhibition result in the data set with Rattus norvegicus [1] is “inactive”. In addition, in the data set listed under Rattus norvegicus [2], the Decrease result was “inactive”. The logP in data set [3] is -0.54.
Turning to `Cc1oc(-c2ccc(Cl)cc2)nc1COC(C)(C)C(=O)O`, the Decrease result in the data set listed under Rattus norvegicus [2] was “inactive”. Besides, the logP in [3] is 0.52. Also, the results for the Change in the data set on Rattus norvegicus [4] and with Rattus norvegicus [9] were 2% and 60%, respectively. Moreover, the inhibition in vivo at 100 mg/kg with Rattus norvegicus [6] came to 65%; with Rattus norvegicus [7], 54%. In the data set on Rattus norvegicus [8], the Inhibition came out at 67%.
`CC(C)(OCc1cccc(-c2ccc(Cl)cc2)n1)C(=O)O`: the inhibition entry with Rattus norvegicus [1] is “inactive”. For the same compound, the Decrease result in the data set filed under Rattus norvegicus [2] is “inactive”. The compound further returned a logP in data set [3] of 0.69.
Consider `CC(C)(OCc1ncsc1-c1ccc(Cl)cc1)C(=O)O`, for which the inhibition entry in the data set with Rattus norvegicus [1] was “inactive”. In addition, the Decrease result in the data set filed under Rattus norvegicus [2] is “inactive”. Moreover, in data set [3], the lipophilicity (logP) was determined as 0.23.
Take `CC(C)(OCc1coc(-c2ccc(Cl)cc2)n1)C(=O)O`: in [3], the logP came out at 0.23. Besides, the figures for the Change with Rattus norvegicus [4] and with Rattus norvegicus [9] were 19% and 52%, respectively. In addition, the Decrease in the data set listed under Rattus norvegicus [5] worked out at 40%. The inhibition in vivo at 100 mg/kg was 59% in the data set with Rattus norvegicus [6] and 44% with Rattus norvegicus [7]. For the same compound, the Inhibition in the data set on Rattus norvegicus [8] is listed as 84%.
Consider `CC(C)(OCc1cc(-c2ccc(Cl)cc2)no1)C(=O)O`, for which the logP in data set [3] worked out at 0.36. For the same compound, the Change in the data set on Rattus norvegicus [4] is reported as 47%; in the data set on Rattus norvegicus [9], 73%. The Decrease in the data set listed under Rattus norvegicus [5] is 37%. Also, the values for the inhibition in vivo at 100 mg/kg in the data set on Rattus norvegicus [6] and with Rattus norvegicus [7] were 60% and 47%, respectively. Besides, the Inhibition in the data set with Rattus norvegicus [8] amounted to 72%.
Consider `CC(C)(OCc1cc2cc(Cl)ccc2o1)C(=O)O`, for which, in the data set listed under Rattus norvegicus [2], the Decrease entry is “inactive”. The compound further had a logP in data set [3] of -0.57. For the same compound, in the data set on Rattus norvegicus [8], the Inhibition is 39%.
Regarding `CC(C)(OCc1nc(-c2ccc(Cl)cc2)co1)C(=O)O`, the log partition coefficient (logP) in data set [3] came to 0.15. For the same compound, the results for the Change in the data set on Rattus norvegicus [4] and with Rattus norvegicus [9] were 19% and 68%, respectively. Besides, in the data set listed under Rattus norvegicus [5], the Decrease is listed as 9%. Besides, the values for the inhibition in vivo at 100 mg/kg in the data set with Rattus norvegicus [6] and with Rattus norvegicus [7] were 63% and 39%, respectively. The Inhibition in the data set on Rattus norvegicus [8] came to 69%.
Take `CC(C)(OCc1cc(-c2ccc(Cl)cc2)on1)C(=O)O`: the lipophilicity (logP) in [3] stood at 0.46. In addition, the Change is reported as 41% in the data set on Rattus norvegicus [4] and 140% in the data set on Rattus norvegicus [9]. Besides, the Decrease in the data set filed under Rattus norvegicus [5] is reported as 34%. Further, the inhibition in vivo at 100 mg/kg in the data set on Rattus norvegicus [6] is 24%; in the data set on Rattus norvegicus [7], 42%. In addition, the Inhibition with Rattus norvegicus [8] was 64%.
What is called IC50 is the concentration that gives 50% inhibition. On to `COc1ccc2c(c1)c(CC(=O)O)c(C)n2C(=O)c1ccc(Cl)cc1` [INDOMETHACIN], for which the figures for the 50% inhibitory concentration (IC50) (in data set [15]; in the data set on Mononuclear cell line) were 1200 nM and 300 nM, respectively. In the data set listed under Rattus norvegicus [2], the Decrease result was “inactive”. Besides, the inhibition in vivo at 1 mg/kg in the data set with Rattus norvegicus [16] came to 48%; in the data set with Rattus norvegicus [17], 45%. Moreover, the Inhibition in the data set on Rattus norvegicus [8] is given as 84%.
Take `CC(C)(OCc1ccc(-c2ccc(Cl)cc2)nn1)C(=O)O`: the inhibition entry in the data set with Rattus norvegicus [1] was “inactive”. For the same compound, the Decrease entry in the data set filed under Rattus norvegicus [2] was “inactive”. The compound also gave a lipophilicity (logP) in data set [3] of -0.15.
In turn, `CC(C)(OCc1csc(-c2ccc(Cl)cc2)n1)C(=O)O` registered a lipophilicity (logP) in data set [3] of 0.66. In the data set listed under Rattus norvegicus [5], the Decrease is given as 16%. The Inhibition with Rattus norvegicus [8] came to 81%.
